Experimental data as given in ChEMBL document CHEMBL1821561 (Bioorg Med Chem, 2011).
Counter-ions that a name gives are not always drawn.

How the values were obtained:
D(1A) dopamine receptor [1] = target: T1, D(1A) dopamine receptor (Homo sapiens, UniProt P21728); experiment: Intrinsic activity at human dopamine D1 receptor expressed in HEK293 cells assessed as cAMP accumulation after 15 mins relative to dopamine; format: functional, cell-based
Summary of the method: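 HEK293 cells stably expressing hD1 (about 1800 fmol/mg) grown to 90–95% confluency. Medium replaced with 500 µM IBMX in EBSS, then drug added in duplicate for 15 min at 37 °C. Stopped with 3% trichloroacetic acid. cAMP measured by [3H]cAMP competition with bovine adrenal binding protein against a standard curve. Maximal response expressed as percent of 10 µM dopamine.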

[2] = Displacement of [3H]SCH23390 from dopamine D1-like receptor in pig striatal tissue homogenates after 30 mins by scintillation counting; format: tissue-based, Sus scrofa, Striatum
[3] = Displacement of [3H]-N-methylspiperone from dopamine D2-like receptor in pig striatal tissue homogenates after 30 mins by scintillation counting; format: tissue-based, Sus scrofa, Striatum
Summary of the method: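 Porcine striatal membranes with 0.2 nM [3H]-N-methylspiperone plus 50 nM ketanserin to block 5-HT2A sites. Buffer 50 mM HEPES, 4 mM MgCl2, pH 7.4. Nonspecific binding defined with (+)-butaclamol. Incubated 37 °C for 30 min, then filtered and washed with ice-cold Tris/NaCl.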

D(1A) dopamine receptor [4] = target: T1, D(1A) dopamine receptor; experiment: Agonist activity at human dopamine D1 receptor expressed in HEK293 cells assessed as cAMP accumulation after 15 mins; format: functional, cell-based
Sus scrofa = organism: Sus scrofa; experiment: Ratio of SKF38393 Ki to compound Ki for dopamine D1-like receptor in pig striatal tissue homogenates; format: tissue-based; conditions: Striatum

T1 sequence (P21728 whole entry): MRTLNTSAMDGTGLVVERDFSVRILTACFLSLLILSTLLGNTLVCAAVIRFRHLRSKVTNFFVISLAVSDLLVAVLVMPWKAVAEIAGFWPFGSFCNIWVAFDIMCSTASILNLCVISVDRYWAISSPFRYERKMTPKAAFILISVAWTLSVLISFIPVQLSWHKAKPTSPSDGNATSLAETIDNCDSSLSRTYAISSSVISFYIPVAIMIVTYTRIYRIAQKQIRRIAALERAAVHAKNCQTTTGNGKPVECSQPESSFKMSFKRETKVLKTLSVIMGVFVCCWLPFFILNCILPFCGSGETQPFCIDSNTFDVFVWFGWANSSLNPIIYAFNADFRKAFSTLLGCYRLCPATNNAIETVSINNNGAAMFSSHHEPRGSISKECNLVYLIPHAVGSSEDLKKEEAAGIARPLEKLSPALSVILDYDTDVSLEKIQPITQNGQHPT

SMILES | Intrinsic activity (D(1A) dopamine receptor [1]) [%] | Ki [2] [nM] | Ki [3] [µM] | EC50 (D(1A) dopamine receptor [4]) [nM] | Ratio Ki (Sus scrofa)
Oc1cc2c(cc1O)[C@H]1c3ccccc3OC[C@@H]1NCC2 (racemic) | 60 | 186 | 44.8 | 570 | –
Oc1cc2c(cc1O)[C@@H]1c3ccccc3CC[C@@H]1NCC2 (racemic) | – | 22000 | 88 | – | –
Oc1cc2c(cc1O)[C@H]1c3ccccc3SC[C@@H]1NCC2 (racemic) | 21 | 92 | 28 | 584 | 1.6
Oc1cc2c(cc1O)[C@H]1c3ccccc3CC[C@@H]1NCC2 (racemic) | 28 | 257 | 8.48 | 438 | –
CN1CCc2cc(Cl)c(O)cc2[C@H]2c3ccccc3CC[C@@H]21 [ECOPIPAM HYDROCHLORIDE] | – | 1.3 | 2.01 | – | –
CN1CCc2cc(Cl)c(O)cc2[C@@H](c2ccccc2)C1 | – | 0.64 | – | – | –
Oc1cc2c(cc1O)[C@@H](c1ccccc1)CNCC2 | 93 | 151 | 2.36 | – | –
Oc1cc2c(cc1O)[C@H]1c3ccccc3CN[C@@H]1CC2 (racemic) [DIHYDREXIDINE] | 103 | – | 0.32 | – | –
